# Assay outcomes from PubChem.
# Sampled rows, rich in hits. Any-hit rate of the full collection: about 3.7%.
# Mdm2-MdmX inh: inhibitors of human Mdm2/MdmX interaction; O15151+Q00987; SaOS-2 split-luciferase Mdm2/MdmX complementation, luminescence; inhibition, % at 8 µM; 330,000 tested, 3% active; AID 485346;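 active = inhibition of at least 50% at 8 µM in the primary screen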
# Target sequence (O15151 whole entry, looked up): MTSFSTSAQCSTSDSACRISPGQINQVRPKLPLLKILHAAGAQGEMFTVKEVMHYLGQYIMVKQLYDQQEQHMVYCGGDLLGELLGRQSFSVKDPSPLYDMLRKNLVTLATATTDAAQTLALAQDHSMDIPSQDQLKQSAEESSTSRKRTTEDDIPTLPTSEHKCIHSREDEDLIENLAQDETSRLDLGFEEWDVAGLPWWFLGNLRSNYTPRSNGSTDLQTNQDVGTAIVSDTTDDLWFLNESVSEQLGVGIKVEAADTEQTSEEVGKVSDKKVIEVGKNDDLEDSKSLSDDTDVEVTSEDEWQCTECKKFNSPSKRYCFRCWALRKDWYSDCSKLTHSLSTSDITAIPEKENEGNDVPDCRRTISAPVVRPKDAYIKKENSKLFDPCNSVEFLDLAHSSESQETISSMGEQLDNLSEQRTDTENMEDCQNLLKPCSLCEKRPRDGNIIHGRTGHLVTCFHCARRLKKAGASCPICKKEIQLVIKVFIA
# Target sequence (Q00987 whole entry, looked up): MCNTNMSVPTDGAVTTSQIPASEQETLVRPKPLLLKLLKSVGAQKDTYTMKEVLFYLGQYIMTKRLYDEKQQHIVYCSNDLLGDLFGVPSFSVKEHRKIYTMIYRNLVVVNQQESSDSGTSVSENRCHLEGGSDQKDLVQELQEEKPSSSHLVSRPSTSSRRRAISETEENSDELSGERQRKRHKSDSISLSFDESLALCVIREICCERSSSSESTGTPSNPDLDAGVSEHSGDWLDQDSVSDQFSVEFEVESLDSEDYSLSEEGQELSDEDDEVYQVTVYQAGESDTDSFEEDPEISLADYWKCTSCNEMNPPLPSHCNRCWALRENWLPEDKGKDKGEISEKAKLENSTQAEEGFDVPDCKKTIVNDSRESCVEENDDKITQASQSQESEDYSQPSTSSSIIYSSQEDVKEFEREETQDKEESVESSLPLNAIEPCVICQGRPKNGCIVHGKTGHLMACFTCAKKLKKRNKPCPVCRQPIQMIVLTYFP
# XBP1 UPR activ: activators of adaptive arm of unfolded protein response (XBP1). activation, % at 20 µM. CHO-XBP1 luciferase reporter, IRE1-XBP1 UPR activation, luminescence; percent of tunicamycin response, DMSO as zero. 330,000 tested, 0.33% active;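 active = versus positive control, 20 µM dose yields 30% or more activation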
#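 Material: CHO-XBP1 cells stably carrying IRE1-XBP1-driven luciferase reporter / Amount: 1000 cells per well / Compound: 20 µM, 1% DMSO / Times: 6 h treatment, 37 °C / Detection: luciferase luminescence / Measure: % activation of reporter signal versus tunicamycin and DMSO controls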
# B2AR ag: activates human beta-2 adrenergic receptor causing internalization | Am2.2-beta2AR cells, FAP receptor internalization, flow cytometry | response, % (concentration not given with the values) | 340,000 tested, 0.43% active | AID 504454;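 active = response above a set limit, near 3 SD of response in nonfluorescent compounds, cut at about 42% in these data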
# Dynein cargo inh: dynein cargo transport inhibition. 3617.4 mouse cells, GR-EGFP nuclear translocation imaging; test concentration mostly 20 µM; stimulated with dexamethasone, 1 µM; hits give low values. z-score, hits read low. 220,000 tested, 0.47% active;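 active = plate z-score of nuclear minus cytoplasmic receptor signal below a set negative limit, without overly bright fluorescence or cell loss, cut at about -3.5 in these data, passing the limit was not always enough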;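 also: z-score of nuclear minus cytoplasmic ring GR-EGFP intensity difference per well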
#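 Also added: dexamethasone, 1.0 µM final. Medium: tet-free, stripped-serum medium. Detection: fixed, Hoechst-stained cells imaged at 10x for EGFP. Read-out: nuclear-to-cytoplasmic GR-EGFP distribution per well. Times: induction 48 h, compound 1 h, agonist 30 min.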
# CHOP UPR activ: apoptotic UPR (CHOP) activation. CHO-CHOP luciferase reporter, luminescence; percent of tunicamycin response over DMSO baseline. activation, % at 10 µM. 330,000 tested, 0.34% active;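 active = at 10 µM dose, activation of 40% or more, normalized to positive control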
#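 Test system: CHO CHOP reporter cells. Input: 500 CHO-CHOP cells per well. Medium: F12 with 10% FBS. Technique: luciferase luminescence. Measure: percent activation relative to tunicamycin control. Dosing: 10 µM compound, 0.5% DMSO. Timing: 16-18 h cell attachment, then 6 h compound exposure, 37 °C.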
# MDM2 E3 inh: Mdm2 E3 ligase (human) inhibition. signal enhancement, % at 5 µM. Q00987. AID 1230. cell-based MDM2 ubiquitination luciferase reporter, 2 h; 0 = plate control, 100 = twice control, blank-subtracted. 210,000 tested, 0.11% active;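 active = signal enhancement of 30% or more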;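 also: luminescence tracks abundance of the self-degrading MDM2-luciferase fusion protein; higher signal means inhibition of MDM2 E3 ligase activity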
#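 test system = mammalian cells stably expressing self-ubiquitinating, self-degrading MDM2 E3–luciferase fusion | quantity = 2000 cells/well | incubation = cell settling 4 h, compound treatment 2 h, both 37 °C | signal = luminescence with SteadyLite reagent, 15 min at room temperature | evaluation = % enhancement relative to plate controls after blank subtraction | benchmarks = plate controls and plate blanks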
# Mdm2-MdmX conf: confirmation of human Mdm2/MdmX interaction inhibitors; Mdm2-MdmX binding, luminescent assay; inhibition, % at 8 µM; shares compounds with Mdm2-MdmX inh; 10,000 tested, 55% active; in the data active = inhibition above about 40%
# FLuc counter: inhibits full-length luciferase, flagging false Mdm2/MdmX hits. inhibition, % at 8 µM. 6,200 tested, 77% active. shares compounds with Mdm2-MdmX inh. SaOS-2 full-length luciferase counterscreen, luminescence. AID 504607;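 active = mean inhibition at 8 µM reaching about 37%, which flags the compound as non-specific, limit read from the data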;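 also: p53-null SaOS-2 cells with luciferase driven by a doxycycline-inducible promoter; compound on cells about two nights before reading with doxycycline added after day one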
# Hits are given with their value; n = inactive; x = no result shown.
SMILES,Mdm2-MdmX inh,XBP1 UPR activ,B2AR ag,Dynein cargo inh,CHOP UPR activ,MDM2 E3 inh,Mdm2-MdmX conf,FLuc counter
Cc1cc(C)c2nc(NNC(=O)c3ccc(S(=O)(=O)N4CCc5ccccc5C4)cc3)sc2c1,82,n,n,n,n,x,86,38
CCCCOC(=O)Cn1c2ccc(OC)cc2c2nc3ccccc3nc21,74.5,n,n,n,n,n,n,x
COC(=O)C1=C(N)Oc2cc(N(C)C)ccc2C1c1ccccc1OC (stereo unspecified),61,n,n,n,n,n,40,42
Cc1ccc(-c2csc(NC(=O)c3cccc([N+](=O)[O-])c3)n2)cc1,n,n,n,n,n,n,x,x
N#CCc1cc2ccc3cccc4ccc(c1)c2c34,n,n,n,n,n,n,x,x
CCCCNc1c(-c2ccc(OC)c(SC(C)CC)c2)nc2ccc(Cl)cn12 (stereo unspecified),n,n,n,x,n,x,x,x
O=C(Nc1ccc([N+](=O)[O-])cc1)C(=O)Nc1cccc(C(=O)O)c1,63.8,n,n,n,n,n,67.2,n
Cc1cc(C)n(-c2nc(N(c3ccccc3)c3ccccc3)nc(-n3nc(C)cc3C)n2)n1,100,n,n,n,n,n,100,58
Cc1ccc(-n2c(-c3ccccc3)c[n+]3c2CCc2ccccc2-3)c(C)c1,82,n,n,n,n,n,66,n
COc1ccc(-c2cc(-c3ccccc3)nc(N)n2)c(O)c1,x,x,n,x,x,x,x,x
CCN1CCN(Cc2ccc(NC(=O)c3cc(NC(=O)c4cnn(-c5ccccc5)c4N)cc(OC)c3)cc2C(F)(F)F)CC1,53,n,n,n,n,n,n,x
CCC(C)Sc1cc(-c2nc3ccccn3c2NC2CCCCC2)ccc1OC (stereo unspecified),69,n,n,x,n,x,n,x
COc1ccc(-c2cc(OC(=O)c3ccc(F)cc3)c3c(C)oc(C)c3c(=O)c2)cc1,n,n,x,n,n,n,x,x
O=C(CN(Cc1ccc(Br)cc1)S(=O)(=O)c1ccccc1)NCc1cccnc1,n,n,n,x,n,x,x,x
CC(C)NC(=O)c1cc(-c2cccs2)nc2ccccc12,n,n,n,x,n,x,x,x
COc1ccc(-c2nnc(NC(=O)c3ccc(S(=O)(=O)N4CCCc5ccccc54)cc3)o2)cc1,62,n,n,n,n,n,59,46
COc1ccc(/C=C/c2nc3ccccc3c(=O)o2)cc1,88,n,n,x,n,x,84,63
Cc1cccc(-n2c(Cc3cc(=O)[nH]c(=O)[nH]3)nnc2SCC(=O)N2CCc3ccccc32)c1,n,n,n,x,n,x,x,x
CCOC(=O)c1ccc(NC(=O)CSc2ccc(-c3ccccn3)nn2)cc1,70,n,n,x,n,x,53,59
CCOc1ccc(NC(=O)c2cc(OC)nc3ccccc23)cc1,63,n,n,x,n,x,59,71
Cc1cc(-c2ccccc2)c2ccc(NC(=O)C(C)(C)C)nc2n1,n,n,n,x,n,x,x,x
O=C(Nc1nc(-c2nc3ccccc3s2)cs1)c1ccco1,72.6,n,n,n,n,n,n,x
CN1c2ccccc2C(C)(C)C12CC(c1cccc(S(=O)(=O)N3CCCC3)c1)=NO2 (stereo unspecified),69,n,n,n,n,n,65,106
Cc1ccc(-n2c(SCC(=O)O)nc3c(sc(=S)n3-c3ccc(C)c(C)c3)c2=O)cc1,n,n,n,x,n,x,x,x
COC(=O)c1cccc(NC(=O)NC(=O)c2ccc(Cl)cc2)c1,69,n,n,n,n,n,43,73
SMILES,Mdm2-MdmX inh,XBP1 UPR activ,B2AR ag,Dynein cargo inh,CHOP UPR activ,MDM2 E3 inh,Mdm2-MdmX conf,FLuc counter
Cc1ccc(NC2CCCN(C(=O)Cc3nonc3C)C2)cc1C (stereo unspecified),n,n,n,x,n,x,x,x
C[C@]12C(=O)N(c3ccc(Br)cc3)C(=O)N1[C@H]1c3ccccc3OC[C@@H]1[C@H]2c1ccccc1,n,n,n,x,n,x,x,x
CCN(CCn1cccn1)C(=O)C1CCC(=O)N(CCN2CCOCC2)C1 (stereo unspecified),n,n,n,x,n,x,x,x
COc1ccc(/C=C2/NC(=O)N(Cc3ccccc3F)C2=O)cc1OC,85,n,n,n,n,n,n,x
CC(=O)Nc1sc2c(c1-c1nc3ccccc3s1)CCN(C(C)C)C2,100,n,n,n,n,n,69,60
CC(NC(=O)c1ccccc1)C(=O)NNC(=O)c1ccccc1Cl (stereo unspecified),n,n,n,x,n,x,x,x
CCOP(=O)(OCC)c1nc(Cc2ccccc2)oc1NCc1ccccc1,n,n,n,n,n,n,x,x
O=C(COC(=O)C1CCN(S(=O)(=O)c2ccccc2)CC1)NCCc1ccccc1,n,n,n,x,n,x,x,x
COCc1nnc(NC(=O)c2ccc(S(=O)(=O)N3CCCc4ccccc43)cc2)o1,n,n,n,n,n,n,x,x
CN(C(=O)CSc1cc(Cl)ccc1Cl)C1CCS(=O)(=O)C1 (stereo unspecified),n,n,n,x,n,x,x,x
O=C(c1ccc(Cl)c(Cl)c1)N1CCC(=O)N(C(COCc2cccc(C(F)(F)F)c2)Cc2ccccc2)CC1 (stereo unspecified),51,n,n,n,n,x,n,x
Cc1cc(=O)oc2cc(OCCCC[n+]3ccccc3)ccc12,n,n,n,n,n,n,x,x
O=C(/C=C/C=C/c1ccccc1)CC1(O)C(=O)N(CCc2ccccc2)c2ccccc21 (stereo unspecified),53,n,93,n,n,n,n,x
OC(CN1CCN(c2cccc(C(F)(F)F)c2)CC1)c1c[nH]c2ccccc12 (stereo unspecified),n,n,n,n,n,n,46.3,64.1
Cc1cc(=O)oc2c1ccc1oc(/C(=N/O)c3ccccc3)c(C)c12,58,n,n,n,n,n,n,x
CC(=O)Nc1nonc1-c1nc2ccccc2n1Cc1ccccc1,70,n,n,n,n,n,66,118
N/C(Cn1cncn1)=N\OC(=O)c1ccc(Cl)cc1,51.0,n,n,n,n,n,n,x
COc1ccc(C[C@H]2CN3C(=NC[C@H]3Cc3ccccc3)N2CCNC(=O)c2ccc(C)c(Br)c2)cc1,95.2,n,n,n,n,n,54.6,36.8
O=C(N/N=C1\CCCc2ccccc21)C(O)c1ccccc1 (stereo unspecified),n,n,n,n,n,n,x,x
O=C(COC(=O)C12CC3CC(CC(O)(C3)C1)C2)Nc1ccc(Cl)c(S(=O)(=O)N2CCOCC2)c1,n,n,n,x,n,x,x,x
Cc1ccc(C(NC(=O)NC(C)c2ccccc2)C(Cl)(Cl)Cl)cc1F (stereo unspecified),55,n,n,n,n,n,58,40
COc1ccc(COc2cc(-c3cccc(OC)c3)nc3ccc(NC(=O)c4ccccc4)cc23)cc1,n,n,n,n,n,x,x,x
